Test system: duck HBV (DHBV)
Assay: Antiviral efficacy in a duck HBV model, serum DHBV DNA by quantitative PCR
Type: in vivo, Pekin ducklings
Details: DHBV-infected ducks, 50 mg/kg 3TC; for Serum DHBV DNA: P<0.001
Procedure, shortened: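 Pekin ducklings were infected with DHBV-positive duck serum and assayed for DNA load 7 days later (T0). Groups of five received test compound at 25, 50 or 100 mg/kg by oral gavage for 14 days. Controls were saline (negative) and 3TC 50 mg/kg once daily (positive). Serum DHBV DNA was measured by qPCR on treatment days 0, 7, 14 and 3 days after stopping; mean ± SD.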

Nc1ccn([C@@H]2CS[C@H](CO)O2)c(=O)n1 [3TC, lamivudine]
Reduction of serum DHBV DNA compared to vehicle controls (T7): up to 2 log10
Serum DHBV DNA (T7 (day 7 of treatment)): significantly inhibited
Serum DHBV DNA (T14 (day 14 of treatment)): significantly inhibited

From paper PMC7501955 (Drug Design, Development and Therapy, 2020)
